# Experimental data collected from several papers.
# Each line is one published result; the experiments were not run side by side.
# Target: Myosin light chain kinase (MYLK3, Homo sapiens, UniProt Q32MK0)
# One construct used (Q32MK0 1-819): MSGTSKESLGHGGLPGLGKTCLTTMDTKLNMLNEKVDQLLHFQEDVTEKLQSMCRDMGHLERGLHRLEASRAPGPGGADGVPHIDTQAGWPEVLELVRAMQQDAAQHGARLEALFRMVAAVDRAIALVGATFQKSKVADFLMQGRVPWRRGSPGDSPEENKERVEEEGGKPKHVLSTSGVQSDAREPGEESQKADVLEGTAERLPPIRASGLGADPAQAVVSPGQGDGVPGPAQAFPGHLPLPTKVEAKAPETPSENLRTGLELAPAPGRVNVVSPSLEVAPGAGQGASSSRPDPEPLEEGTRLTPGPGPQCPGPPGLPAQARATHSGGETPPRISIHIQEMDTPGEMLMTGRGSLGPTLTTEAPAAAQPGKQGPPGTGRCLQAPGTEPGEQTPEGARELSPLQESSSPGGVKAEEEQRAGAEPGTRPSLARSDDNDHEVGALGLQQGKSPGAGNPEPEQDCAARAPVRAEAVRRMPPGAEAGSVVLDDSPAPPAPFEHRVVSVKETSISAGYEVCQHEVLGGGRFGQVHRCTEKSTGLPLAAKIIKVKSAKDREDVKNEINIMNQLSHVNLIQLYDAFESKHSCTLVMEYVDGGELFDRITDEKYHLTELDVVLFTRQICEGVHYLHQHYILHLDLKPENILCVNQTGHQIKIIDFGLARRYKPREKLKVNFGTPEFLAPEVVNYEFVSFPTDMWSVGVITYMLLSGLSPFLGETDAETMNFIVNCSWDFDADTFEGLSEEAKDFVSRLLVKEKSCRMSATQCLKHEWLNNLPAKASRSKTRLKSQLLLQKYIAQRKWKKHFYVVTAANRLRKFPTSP
SMILES,test,setting,endpoint,value
Cn1cc(-c2cc(F)cc(N3CCn4c(cc5c4CCCC5)C3=O)c2CO)cc(Nc2ccc(N3CCN(C4COC4)CC3)cn2)c1=O,"enzyme activity, inhibitor",0.1 µM,inhibition,-5%
COc1ncccc1-c1cnn2ccc(N3CCN(C(=O)OC(C)C)CC3)nc12,"binding, competition with immobilised ligand",1 µM,remaining binding,100%
Cn1cc(-c2cccc(N3CCc4c(sc5c4CC(C)(C)C5)C3=O)c2CO)cc(Nc2ccncn2)c1=O,"enzyme activity, inhibitor",1 µM,inhibition,-8%
Nc1ncc(-c2nc(N3CCOCC3)nc(N3CCOCC3)n2)c(C(F)F)n1,"binding, competition with immobilised ligand",10 µM,remaining binding,84%
Cn1cncc1[C@](O)(COc1ccc(C#N)cc1-c1ccc(OC(F)(F)F)cc1)c1ccc(C#N)cc1,"cell-free assay, competition with immobilised ligand",1 µM,remaining binding,100%
COc1cc(Nc2ncc(F)c(Nc3ccc4c(n3)NC(=O)C(C)(C)O4)n2)cc(OC)c1OC,"binding, competition with immobilised ligand",10 µM,inhibition,30%
Cc1nn(C)cc1-c1nc2c(N3CCN(Cc4ccc(Cl)cc4)CC3)c(Cl)cnc2[nH]1,"binding, competition with immobilised ligand",1 µM,remaining binding,100%
N#CC1(c2ccccn2)CCN(Cc2cc(C(=O)O)c(=O)n3ccccc23)CC1,"cell-free assay, competition with immobilised ligand",1 µM,remaining binding,87%
